Most compounds without a hit are left out; they make up all but 1.8% or so of the library.
M4 PAM: human M4 muscarinic receptor positive allosteric modulators, primary screen, CHO-K1 cells, Fluo-8 calcium fluorescence; activation, % at 3 µM; hit rate 0.4% among 360,000; CHO-K1 hM4/Gqi5, ACh EC20; 0% = ACh EC20, 100% = maximal ACh;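 active = activation above its plate's cutoff, the mean activation of sample wells plus 3 SD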
Target sequence (P08173 whole entry, looked up): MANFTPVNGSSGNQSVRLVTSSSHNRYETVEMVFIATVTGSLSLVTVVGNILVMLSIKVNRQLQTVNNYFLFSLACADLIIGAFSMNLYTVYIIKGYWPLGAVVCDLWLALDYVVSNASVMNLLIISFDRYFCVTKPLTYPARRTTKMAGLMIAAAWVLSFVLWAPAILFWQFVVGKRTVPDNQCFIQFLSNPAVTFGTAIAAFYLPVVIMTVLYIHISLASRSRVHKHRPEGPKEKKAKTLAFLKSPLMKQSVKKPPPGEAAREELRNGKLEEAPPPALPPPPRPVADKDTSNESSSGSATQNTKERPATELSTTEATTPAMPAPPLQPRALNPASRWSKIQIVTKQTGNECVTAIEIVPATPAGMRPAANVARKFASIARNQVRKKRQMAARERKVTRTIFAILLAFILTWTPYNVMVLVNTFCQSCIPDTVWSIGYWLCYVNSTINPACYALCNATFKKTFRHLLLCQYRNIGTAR
CHRM4 antagonist: human M4 muscarinic receptor antagonists, primary screen, CHO cells, Fluo-8 calcium fluorescence; Muscarinic acetylcholine receptor M4 (Homo sapiens), P08173; CHO-hM4 cells, ACh EC80; inhibition, % at 3 µM; hit rate 0.73% among 360,000; AID 624125, 2012;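 active = inhibition above its plate's cutoff, the mean inhibition of sample wells plus 3 SD, cut at about 27% in these data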;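 also: 0% = acetylcholine EC80 with DMSO and 100% = DMSO without agonist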
M5 PAM: human M5 muscarinic receptor positive allosteric modulators, primary screen, CHO-K1 cells, Fluo-8 calcium fluorescence; Muscarinic acetylcholine receptor M5 (Homo sapiens), P08912; CHO-K1 hM5, ACh EC20 PAM; 0% = ACh EC20, 100% = ACh EC100; activation, % at 3 µM; hit rate 0.3% among 360,000; AID 624038, 2012;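 active = activation above the run cutoff, the mean activation of all test compounds plus 3 SD, cut at about 18% in these data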
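System – CHO-K1 hM5 cells · Compound – 3 µM, single dose · Incubation – compound preincubation 140 s before EC20 acetylcholine addition · Technique – Fluo-8 calcium fluorescence · Measure – Max/basal fluorescence ratio as % of EC20–EC100 ACh window · Benchmarks – low control EC20 acetylcholine (0%), high control EC100 acetylcholine (100%) · Replication – singlicate, one well per test compound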
CHRM4 agonist: human M4 muscarinic receptor agonists, primary screen, CHO-K1 cells, Fluo-8 calcium fluorescence; Muscarinic acetylcholine receptor M4 (Homo sapiens), P08173; CHO-K1 hM4/Gqi5; vehicle 0%, full acetylcholine response 100%; activation, % at 3 µM; hit rate 0.14% among 360,000; AID 624127, 2012;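 active = activation above the run mean over all test wells plus 3 SD, cut at about 32% in these data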;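 also: peak over basal fluorescence ratio per well then scaled between controls; 0% = DMSO wells and 100% = acetylcholine at EC100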
M5 ag: human M5 muscarinic receptor agonists, primary screen, CHO-K1 cells, Fluo-8 calcium fluorescence. AID 624037, 2012. hit rate 0.19% among 360,000. activation, % at 3 µM. CHO-K1 hM5 cells; 0% DMSO wells, 100% maximal acetylcholine response;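 active = activation above the run's mean over test compounds plus 3 SD, cut at about 23% in these data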;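 also: signal is peak over basal fluorescence ratio across the kinetic read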
M5 antag: human M5 muscarinic receptor antagonists, primary screen, CHO cells, Fluo-8 calcium fluorescence; Muscarinic acetylcholine receptor M5 (Homo sapiens), P08912; hit rate 0.59% among 360,000; AID 624040, 2012; CHO-hM5 cells, ACh EC80; inhibition, % at 3 µM;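 active = inhibition above a per-plate cutoff, the mean of that plate's test compounds plus 3 SD, cut at about 27% in these data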;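 also: 0% = acetylcholine EC80 with DMSO and 100% = DMSO without agonist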
Active calls of the source: *; ! = a repeat was not active.

SMILES	M4 PAM	CHRM4 antagonist	M5 PAM	CHRM4 agonist	M5 ag	M5 antag
CCN(CC)CCCn1c2c(c(SCC(=O)Nc3ccc4c(c3)OCCO4)nc1=O)CCC2	-1.9	-11.2	7.3	0.2	-3.3	1.3
CCN(CC)CCC(=O)N1c2ccccc2Sc2ccc(Cl)cc21	-17.9	97.9*	-18.5	0.9	-1.3	98.7*
CCCN1C(=O)/C(=C/c2ccc(N3CCCC3)c(C)c2)NC1=S	-19.0	53.5*	-45.9	77.0*	69.4*	62.2*
CCC1(c2ccc(F)cc2)NC(=O)N(CC(=O)N2c3ccccc3NC(=O)CC2C)C1=O (centres undefined)	6.8	-6.9	2.1	0.7	0.1	-1.9
Cc1ccc(-c2csc(NC(=O)c3ccccc3F)c2C(=O)O)cc1	2.0	-11.3	-0.7	0.8	-1.6	-8.8
COC(=O)c1sccc1NC(=O)Nc1cc(C)cc(C)c1	-3.6	15.7	-9.6	-2.1	-6.4	28.9*
COCC(C)N=C1NN=C(c2cc(C)n(Cc3ccccc3Cl)c2C)CS1 (centres undefined)	-1.8	-1.5	-6.1	8.0	1.7	8.4
O=S(=O)(c1ccc(F)c(Cl)c1)N1CCN(C/C=C/c2ccccc2)CC1	-2.1	-1.6	-11.2	0.5	-4.7	6.7
CN1CCN(CCC=C2c3ccccc3Sc3ccc(S(=O)(=O)N(C)C)cc32)CC1	-13.2	10.0	-9.1	8.2	1.7	7.3
CC(=O)c1cccc(NC(=O)c2ccccc2OCc2ccc(F)cc2)c1	-7.7	-0.8	-9.5	4.2	-4.9	31.7*
COc1ncnc2c1cnn2-c1ccccc1	27.4*	-16.1	4.0	0.6	-0.5	-7.7
O=C(COC(=O)COc1ccccc1)Nc1ccc(Br)cc1F	14.5*	7.5	-1.7	1.2	4.8	10.5
COc1ccccc1/C=C/C=N/n1c(C)nnc1C	-2.9	6.7	-7.1	0.4	-6.3	3.2
COc1ccc(C)c2sc(NC(=O)C3=COCCO3)nc12	35.6*	-8.6	6.2	14.9	0.7	-6.3
CC(C)C[C@H]1CNC(=S)N1CC1CCN(CCCC2CCCCC2)CC1	-15.0	55.1*	-18.9	1.3	-3.1	15.2
O=c1c2ccccc2sc2ccc(NCCCN3CCOCC3)cc12	0.0	-14.9	-10.3	32.9*	17.9	17.7
CCc1nc(SCc2ccc(Cl)cc2)n[nH]1	-1.7	1.3	8.1	0.3	-1.1	-17.0
CCN(CC)S(=O)(=O)c1ccc(Cl)c(C(=O)NCc2ccco2)c1	9.6	3.8	11.3	3.2	-3.8	-1.8
C(=C\c1ccccc1)/CN1CCN(C(c2cc3ccccc3o2)c2nnnn2Cc2ccccc2)CC1 (centres undefined)	-1.9	1.6	-11.0	0.2	-2.8	1.5
CN1CCN(C(=O)/C(=C/c2ccccc2)c2ccccc2)CC1	-33.2	53.5*	-18.0	0.8	-12.4	27.6*
Cc1cc(C)c2c(=O)n(CC(=O)Nc3ccc(Cl)cc3)sc2n1	-38.1	30.7*	-11.3	61.0*	16.7	9.9
CC(=O)[C@@]1(O)Cc2c(O)c3c(c(O)c2[C@H](O[C@H]2C[C@H](N)[C@H](O)[C@H](C)O2)C1)C(=O)c1ccccc1C3=O	0.3	9.6	-1.6	36.3*	26.3*	8.0
Cc1nc2nc(SCc3ccccc3)[nH]n2c(=O)c1CCC(C)C	0.8	-6.6	-1.2	2.1	3.2	11.6
CCN(c1ccccc1)S(=O)(=O)c1cc2c3c(c1)CCN3C(=O)CC2	2.5	1.5	-5.0	2.4	-1.2	2.5
Fc1ccc([C@@H]2CCNC[C@H]2COc2ccc3c(c2)OCO3)cc1	-16.7	34.5*!	-19.2	15.1	6.9	29.7*!
SMILES	M4 PAM	CHRM4 antagonist	M5 PAM	CHRM4 agonist	M5 ag	M5 antag
Cc1ccc(N=C/C(C(=O)C(F)(F)F)=C(\O)c2ccco2)cc1Cl	-1.5	3.7	-5.7	4.0	-2.7	-7.2
O=C(Nc1nc(-c2ccc(F)c(F)c2)cs1)c1cc([N+](=O)[O-])ccc1N1CCOCC1	6.9	-1.5	-2.1	-0.1	-0.2	3.3
Cc1ccc(NS(=O)(=O)c2cc(OCC(N)=O)c(C)cc2Cl)cc1C	13.3	14.6	15.4	4.4	34.1*	-5.0
FC(F)Oc1ccc(NC(=S)NCc2ccccc2)cc1	-4.9	-1.9	-10.5	5.1	-0.8	13.2
O=C1[C@H]2[C@@H](c3ccc(C(F)(F)F)cc3)N[C@]3(CCCN(Cc4ccc(F)cc4)C3=O)[C@H]2C(=O)N1Cc1ccccc1	-1.1	-9.8	-4.1	2.5	-0.5	10.7
c1ccc(Cn2c(-c3ccccc3)c[n+]3c2SCCC3)cc1	-16.1	96.5*	-27.8	0.2	-18.4	96.2*
CCC(C)(C)c1ccc(OCCCC[n+]2ccccc2)c(C(C)(C)CC)c1	-15.6	22.0	-19.8	8.2	-9.6	21.3
O=C(CNC(=O)c1nc[nH]c1C(=O)NCC(=O)OCc1ccccc1)OCc1ccccc1	-8.5	17.4	-26.1	22.2	6.3	21.1
COc1cccc(CNC(=O)CCC2CCCN(C3CCOCC3)C2)c1 (centres undefined)	2.5	7.9	-5.8	0.1	-5.1	15.1
Cc1cc(C(=O)NC2CCCc3c2cnn3-c2ccc(C(C)(C)C)cc2)nn1C (centres undefined)	-9.4	20.1	-15.6	12.1	-0.6	35.4*
Cc1c(C(c2ccc(O)cc2)c2c(C)n(C)n(-c3ccccc3)c2=O)c(=O)n(-c2ccccc2)n1C	-7.5	-3.8	-13.4	11.9	0.8	30.7*
NC(=O)c1ccc(N2CCN(S(=O)(=O)c3ccccc3)CC2)c([N+](=O)[O-])c1	-18.4	19.3	-25.9	16.3	10.9	29.4*
C[C@@H]1CN([C@@H](C)CO)C(=O)c2cc(Br)cnc2O[C@@H]1CN(C)Cc1ccc(Oc2ccccc2)cc1	-10.5	10.9	0.5	0.3	-3.4	5.3
COc1ccccc1Cn1c(=S)[nH]c2ccc(F)cc2c1=O	1.2	3.9	-0.8	1.2	-5.9	9.2
CCOC(=O)c1cc(-c2ccccc2)sc1NC(=O)C(C)OC(=O)c1cccc(S(=O)(=O)N(C)C)c1 (centres undefined)	5.0	11.7	19.9*	0.8	-1.2	7.1
Fc1ccccc1-c1cc2ccccc2cn1	5.4	-9.0	1.9	-0.2	-6.0	8.5
CCCN1C(=O)/C(=C/c2ccc(OCC(=O)OCC)cc2)NC1=S	-9.5	-2.0	-7.6	17.1	7.3	11.5
COc1cccc(NC(=O)Cn2c(CCC(=O)O)ccc2-c2ccc(C)cc2)c1	0.6	7.8	-0.6	1.7	-1.1	4.4

Screening results from PubChem BioAssay.
